Measurements: ChEMBL document CHEMBL1153011, “Mechanism of unusual formation of 3-(5-phenyl-3H-[1,2,4]dithiazol-3-yl)chromen-4-ones and 4-oxo-4H-chromene-3-carbothioic acid N-phenylamides and their antimicrobial evaluation” (2009)
In brackets after ≈: the same amount, converted by molar mass. Activity calls are given as the source filed them. The calls are words filed in the database; no cut-off is given here.

How the values were obtained:
[1] = system: Candida albicans; assay: Antifungal activity against Candida albicans MTCC 227 after 24 to 72 hrs by broth dilution method; type: functional
Outline: (§1)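 Fungi grown at 25 °C on Sabouraud dextrose agar. Compounds dissolved in DMSO (1/10) and tested at several concentrations in Sabouraud dextrose broth in tubes. Conidial suspension at final 1 × 10^5 CFU/ml, with growth and sterility control tubes. […] DMSO negative control; fluconazole positive control.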

[2] = system: Escherichia coli; assay: Antibacterial activity against Escherichia coli MTCC 119 at 2.5 x 10^-5 ug/ml after 24 hrs by disk diffusion assay; type: functional; settings: MTCC 119, 24 h, read-out: GI
Outline: (§2)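 Disk diffusion. 100 µl of 4-h nutrient-broth cultures spread on Mueller Hinton agar. Compounds in DMSO (1/10) applied to 8 mm paper disks. After 24 h at 37 °C, growth-inhibition zone diameter measured. DMSO negative control; chloramphenicol and ciprofloxacin positive controls.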

[3] = system: Escherichia coli; assay: Antibacterial activity against Escherichia coli MTCC 119 at 5 x 10^-5 ug/ml after 24 hrs by disk diffusion assay; type: functional; settings: MTCC 119, 24 h, read-out: GI; outline: as §2
[4] = system: Escherichia coli; assay: Antibacterial activity against Escherichia coli MTCC 119 at 1 x 10^-4 ug/ml after 24 hrs by disk diffusion assay; type: functional; settings: MTCC 119, 24 h, read-out: GI; outline: as §2
[5] = system: Shigella flexneri; assay: Antibacterial activity against Shigella flexneri MTCC 1457 at 2.5 x 10^-5 ug/ml after 24 hrs by disk diffusion assay; type: functional; settings: MTCC 1457, 24 h, read-out: GI; outline: as §2
[6] = system: Shigella flexneri; assay: Antibacterial activity against Shigella flexneri MTCC 1457 at 5 x 10^-5 ug/ml after 24 hrs by disk diffusion assay; type: functional; settings: MTCC 1457, 24 h, read-out: GI; outline: as §2
[7] = system: Shigella flexneri; assay: Antibacterial activity against Shigella flexneri MTCC 1457 at 1 x 10^-4 ug/ml after 24 hrs by disk diffusion assay; type: functional; settings: MTCC 1457, 24 h, read-out: GI; outline: as §2
[8] = system: Pseudomonas aeruginosa; assay: Antibacterial activity against Pseudomonas aeruginosa MTCC 741 at 2.5 x 10^-5 ug/ml after 24 hrs by disk diffusion assay; type: functional, organism-based; outline: as §2
[9] = system: Pseudomonas aeruginosa; assay: Antibacterial activity against Pseudomonas aeruginosa MTCC 741 at 5 x 10^-5 ug/ml after 24 hrs by disk diffusion assay; type: functional, organism-based; outline: as §2
[10] = system: Pseudomonas aeruginosa; assay: Antibacterial activity against Pseudomonas aeruginosa MTCC 741 at 1 x 10^-4 ug/ml after 24 hrs by disk diffusion assay; type: functional, organism-based; outline: as §2
[11] = system: Staphylococcus aureus; assay: Antibacterial activity against Staphylococcus aureus MTCC 740 at 2.5 x 10^-5 ug/ml after 24 hrs by disk diffusion assay; type: functional; settings: MTCC 740, 24 h, read-out: GI; outline: as §2
[12] = system: Staphylococcus aureus; assay: Antibacterial activity against Staphylococcus aureus MTCC 740 at 5 x 10^-5 ug/ml after 24 hrs by disk diffusion assay; type: functional; settings: MTCC 740, 24 h, read-out: GI; outline: as §2
[13] = system: Staphylococcus aureus; assay: Antibacterial activity against Staphylococcus aureus MTCC 740 at 1 x 10^-4 ug/ml after 24 hrs by disk diffusion assay; type: functional; settings: MTCC 740, 24 h, read-out: GI; outline: as §2
[14] = system: Escherichia coli; assay: Antibacterial activity against Escherichia coli MTCC 119 after overnight incubation by broth dilution method; type: functional
Outline: (§3)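 Bacteria grown at 37 °C on nutrient agar. Compounds dissolved in DMSO (1/10) and tested in twofold serial dilutions in Mueller Hinton broth in tubes. Inoculum was a McFarland-standardized suspension, final 5 × 10^5 CFU/ml, with growth and sterility control tubes. Incubation overnight at 37 °C. MIC read by OD600 as the lowest concentration with no turbidity. DMSO negative control; chloramphenicol and ciprofloxacin positive controls.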

[15] = system: Shigella flexneri; assay: Antibacterial activity against Shigella flexneri MTCC 1457 after overnight incubation by broth dilution method; type: functional; outline: as §3
[16] = system: Pseudomonas aeruginosa; assay: Antibacterial activity against Pseudomonas aeruginosa MTCC 741 after overnight incubation by broth dilution method; type: functional; outline: as §3
[17] = system: Staphylococcus aureus; assay: Antibacterial activity against Staphylococcus aureus MTCC 740 after overnight incubation by broth dilution method; type: functional; outline: as §3
[18] = system: Aspergillus niger; assay: Antifungal activity against Aspergillus niger MTCC 281 after 24 to 72 hrs by broth dilution method; type: functional; outline: as §1
[19] = system: Geotrichum candidum; assay: Antifungal activity against Geotrichum candidum MTCC 3993 after 24 to 72 hrs by broth dilution method; type: functional; outline: as §1
[20] = system: Candida tropicalis; assay: Antifungal activity against Candida tropicalis MTCC 230 after 24 to 72 hrs by broth dilution method; type: functional; outline: as §1

| Compound | MIC [1] | inhibition of growth at 25 pg/mL [2] | inhibition of growth at 50 pg/mL [3] | inhibition of growth at 0.0001 µg/mL [4] | inhibition of growth at 25 pg/mL [5] | inhibition of growth at 50 pg/mL [6] | inhibition of growth at 0.0001 µg/mL [7] | growth inhibition (GI) [8] | growth inhibition (GI) [9] | growth inhibition (GI) [10] | inhibition of growth at 25 pg/mL [11] | inhibition of growth at 50 pg/mL [12] | inhibition of growth at 0.0001 µg/mL [13] | MIC [14] | MIC [15] | MIC [16] | MIC [17] | MIC [18] | MIC [19] | MIC [20] |
| --- | --- | --- | --- | --- | --- | --- | --- | --- | --- | --- | --- | --- | --- | --- | --- | --- | --- | --- | --- | --- |
| O=c1c(C(=S)Nc2ccccc2)coc2cc(Cl)c(Cl)cc12 | 75 µg/mL (≈ 214 µM) | 20.4% | 78.3% | 100% | 8.82% | 60.9% | 100% | inactive | inactive | inactive | 3.78% | 90.9% | 100% | 64 µg/mL (≈ 183 µM) | 62 µg/mL (≈ 177 µM) | inactive | 55 µg/mL (≈ 157 µM) | – | – | – |
| O=c1c(C2N=C(c3ccccc3)SS2)coc2ccccc12 (stereo not given) | 30 µg/mL (≈ 92.2 µM) | 24.8% | 56.7% | 100% | 44.3% | 85.5% | 100% | inactive | inactive | inactive | 30.2% | 73.9% | 100% | 88 µg/mL (≈ 270 µM) | 58 µg/mL (≈ 178 µM) | inactive | 68 µg/mL (≈ 209 µM) | 90 µg/mL (≈ 277 µM) | 32 µg/mL (≈ 98.3 µM) | 40 µg/mL (≈ 123 µM) |
| O=c1c(C(=S)Nc2ccccc2)coc2ccc(F)cc12 | – | – | 73.8% | 100% | – | – | – | inactive | inactive | inactive | – | – | – | 68 µg/mL (≈ 227 µM) | – | inactive | – | 120 µg/mL (≈ 401 µM) | – | – |
| O=c1c(C2N=C(c3ccccc3)SS2)coc2ccc(F)cc12 (stereo not given) | 30 µg/mL (≈ 87.4 µM) | – | 12.3% | 80.9% | 28.4% | 62.3% | 100% | inactive | inactive | inactive | – | 23.9% | 48.8% | 120 µg/mL (≈ 349 µM) | 80 µg/mL (≈ 233 µM) | inactive | 205 µg/mL (≈ 597 µM) | 50 µg/mL (≈ 146 µM) | 32 µg/mL (≈ 93.2 µM) | 42 µg/mL (≈ 122 µM) |
| Cc1ccc2occ(C3N=C(c4ccccc4)SS3)c(=O)c2c1 (stereo not given) | 60 µg/mL (≈ 177 µM) | – | 30% | 72.5% | 21% | 60.9% | 100% | inactive | inactive | inactive | 35% | 92.7% | 100% | 132 µg/mL (≈ 389 µM) | 82 µg/mL (≈ 242 µM) | inactive | 54 µg/mL (≈ 159 µM) | 150 µg/mL (≈ 442 µM) | 95 µg/mL (≈ 280 µM) | 52 µg/mL (≈ 153 µM) |
| O=C(O)c1cn(C2CC2)c2cc(N3CCNCC3)c(F)cc2c1=O [CIPROFLOXACIN] | – | – | – | – | – | – | – | – | – | – | – | – | – | 1.2 µg/mL (≈ 3.62 µM) | 1.4 µg/mL (≈ 4.23 µM) | 1.8 µg/mL (≈ 5.43 µM) | 0.9 µg/mL (≈ 2.72 µM) | – | – | – |
| O=c1c(C2N=C(c3ccccc3)SS2)coc2ccc(Cl)cc12 (stereo not given) | 28 µg/mL (≈ 77.8 µM) | 22% | 49.6% | 100% | 27.3% | 55.8% | 100% | inactive | inactive | inactive | 26.4% | 51.5% | 100% | 100 µg/mL (≈ 278 µM) | 90 µg/mL (≈ 250 µM) | inactive | 98 µg/mL (≈ 272 µM) | 125 µg/mL (≈ 347 µM) | 30 µg/mL (≈ 83.4 µM) | 28 µg/mL (≈ 77.8 µM) |
| O=c1c(C(=S)Nc2ccccc2)coc2cc(Cl)ccc12 | 60 µg/mL (≈ 190 µM) | – | 42.6% | 87.6% | – | 52.2% | 100% | inactive | inactive | inactive | – | 43.6% | 81% | 115 µg/mL (≈ 364 µM) | 96 µg/mL (≈ 304 µM) | inactive | 125 µg/mL (≈ 396 µM) | 80 µg/mL (≈ 253 µM) | – | 60 µg/mL (≈ 190 µM) |
| O=c1c(C2N=C(c3ccccc3)SS2)coc2cc(Cl)c(F)cc12 (stereo not given) | 40 µg/mL (≈ 106 µM) | – | 14% | 30.5% | 48.3% | 98.5% | 100% | inactive | inactive | inactive | 32.9% | 68.7% | 100% | 350 µg/mL (≈ 926 µM) | 52 µg/mL (≈ 138 µM) | inactive | 72 µg/mL (≈ 191 µM) | 90 µg/mL (≈ 238 µM) | 5 µg/mL (≈ 13.2 µM) | 28 µg/mL (≈ 74.1 µM) |
| O=C(N[C@H](CO)[C@H](O)c1ccc([N+](=O)[O-])cc1)C(Cl)Cl [CHLORAMPHENICOL] | – | – | – | – | – | – | – | – | – | – | – | – | – | 2.5 µg/mL (≈ 7.74 µM) | 5.6 µg/mL (≈ 17.3 µM) | 2.7 µg/mL (≈ 8.36 µM) | 13.6 µg/mL (≈ 42.1 µM) | – | – | – |
| O=c1c(C(=S)Nc2ccccc2)coc2ccccc12 | – | 38.5% | 85.5% | 100% | – | 55.3% | 100% | inactive | inactive | inactive | 35.6% | 76.2% | 100% | 62 µg/mL (≈ 220 µM) | 92 µg/mL (≈ 327 µM) | inactive | 70 µg/mL (≈ 249 µM) | 90 µg/mL (≈ 320 µM) | – | – |
| OC(Cn1cncn1)(Cn1cncn1)c1ccc(F)cc1F [FLUCONAZOLE] | 24 µg/mL (≈ 78.4 µM) | – | – | – | – | – | – | – | – | – | – | – | – | – | – | – | – | 49 µg/mL (≈ 160 µM) | 9 µg/mL (≈ 29.4 µM) | 25 µg/mL (≈ 81.6 µM) |
